The values below come from ChEMBL document CHEMBL4312005, “Optimization of pyrrolizine-based Schiff bases with 4-thiazolidinone motif: Design, synthesis and investigation of cytotoxicity and anti-inflammatory potency” (Eur J Med Chem, 2020).

By IC50 is commonly meant the concentration that inhibits the measured activity by half.

The target of test [1] is Ribosomal protein S6 kinase alpha-5 (Homo sapiens) (UniProt O75582). Kind of test: Inhibition of recombinant human N-terminal GST-tagged full length MSK1 expressed in baculovirus infected Sf9 insect cells assessed as enzyme activity incubated for 15 mins by [gamma-33]ATP based scintillation counting method relative to control. On the set-up: scale not given: the % may be the effect or the level left.

Test [2] relates to MCF7. As to the kind of experiment: Cell cycle arrest in human MCF7 cells assessed as S phase accumulation at 5 uM incubated for 24 hrs by propidium iodide based flow cytometry (reference value: 17.3 to 28.5 %). Type of test: functional.
The next test has as its system HT-29. As to the kind of experiment: Antiproliferative activity against human HT-29 cells assessed as reduction in cell growth incubated for 72 hrs by MTT assay. Type of test: functional, cell-based. The conditions noted are these: HT-29, 72 h. The gist of the method:
(§1)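 MTT assay on MCF-7, A2780, HT29 and normal MRC5 fibroblast lines (ATCC) grown in DMEM with 10% FBS. Cells exposed to compounds for 72 h, then reduced MTT read at 570 nm.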
In general terms: Tetrazolium dyes change colour on reduction, which living cells bring about.

The target in test [3] is T1, Ephrin type-A receptor 1 (Homo sapiens) (UniProt P21709).
T1 sequence (whole entry): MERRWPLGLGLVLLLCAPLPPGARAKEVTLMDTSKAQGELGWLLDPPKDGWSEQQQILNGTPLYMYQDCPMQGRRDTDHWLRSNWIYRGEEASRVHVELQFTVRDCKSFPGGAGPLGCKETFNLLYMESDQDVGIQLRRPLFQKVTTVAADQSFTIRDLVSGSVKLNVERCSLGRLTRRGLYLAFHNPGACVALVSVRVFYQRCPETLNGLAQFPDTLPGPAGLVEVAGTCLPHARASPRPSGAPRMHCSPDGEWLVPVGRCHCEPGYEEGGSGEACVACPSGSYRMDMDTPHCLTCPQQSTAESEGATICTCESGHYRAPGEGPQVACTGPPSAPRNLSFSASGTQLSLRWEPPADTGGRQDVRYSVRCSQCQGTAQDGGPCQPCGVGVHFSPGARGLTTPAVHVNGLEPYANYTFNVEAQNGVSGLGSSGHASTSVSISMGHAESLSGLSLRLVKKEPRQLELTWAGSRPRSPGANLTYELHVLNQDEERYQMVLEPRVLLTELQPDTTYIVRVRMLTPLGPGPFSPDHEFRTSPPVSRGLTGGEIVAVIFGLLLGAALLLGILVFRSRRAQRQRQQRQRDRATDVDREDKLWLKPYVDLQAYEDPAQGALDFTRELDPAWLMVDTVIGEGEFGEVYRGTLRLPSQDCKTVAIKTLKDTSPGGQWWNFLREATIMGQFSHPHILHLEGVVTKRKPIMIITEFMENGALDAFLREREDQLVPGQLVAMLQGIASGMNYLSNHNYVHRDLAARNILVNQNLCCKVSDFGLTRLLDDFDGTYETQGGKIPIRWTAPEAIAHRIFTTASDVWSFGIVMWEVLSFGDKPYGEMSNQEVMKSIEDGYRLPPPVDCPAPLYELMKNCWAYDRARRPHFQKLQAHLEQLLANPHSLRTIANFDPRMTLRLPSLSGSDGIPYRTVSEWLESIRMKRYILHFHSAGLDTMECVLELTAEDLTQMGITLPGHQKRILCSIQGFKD
Kind of test: Inhibition of recombinant human N-terminal GST-tagged EPHA1 (569 to end residues) expressed in baculovirus infected Sf9 insect cells assessed as enzyme activity incubated for 15 mins by [gamma-33]ATP based scintillation counting method relative to control. On the set-up: scale not given: the % may be the effect or the level left.

For the next test, the system named is A2780. As to the kind of experiment: Antiproliferative activity against human A2780 cells assessed as reduction in cell growth incubated for 72 hrs by MTT assay. As to conditions: A2780, 72 h. Type of test: functional, cell-based. The gist of the method:
as §1

The target of test [4] is T2, 3-phosphoinositide-dependent protein kinase 1 (Homo sapiens) (UniProt O15530).
T2 sequence (whole entry): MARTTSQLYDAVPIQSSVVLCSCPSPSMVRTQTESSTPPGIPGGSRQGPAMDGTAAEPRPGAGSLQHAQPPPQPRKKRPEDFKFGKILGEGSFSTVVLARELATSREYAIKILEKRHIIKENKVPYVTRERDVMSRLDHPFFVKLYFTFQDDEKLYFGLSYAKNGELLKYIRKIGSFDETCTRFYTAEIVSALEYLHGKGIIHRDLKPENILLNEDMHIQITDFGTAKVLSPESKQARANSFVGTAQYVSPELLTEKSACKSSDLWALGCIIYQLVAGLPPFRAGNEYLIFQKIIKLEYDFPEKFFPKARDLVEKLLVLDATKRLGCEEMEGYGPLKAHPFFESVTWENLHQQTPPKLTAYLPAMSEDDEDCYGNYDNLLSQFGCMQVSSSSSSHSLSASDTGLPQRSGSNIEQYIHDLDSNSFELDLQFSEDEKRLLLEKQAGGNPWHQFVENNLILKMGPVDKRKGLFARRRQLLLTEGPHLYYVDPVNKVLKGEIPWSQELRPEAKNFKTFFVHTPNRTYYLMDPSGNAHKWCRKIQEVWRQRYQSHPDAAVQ
Kind of test: Inhibition of recombinant human N-terminal His-tagged full length PDK1 expressed in baculovirus infected Sf9 insect cells assessed as enzyme activity incubated for 15 mins by [gamma-33]ATP based scintillation counting method relative to control. On the set-up: scale not given: the % may be the effect or the level left.

In test [5] the test system is MCF7. As to the kind of experiment: Induction of apoptosis in human MCF7 cells assessed as late apoptotic cells at 5 uM incubated for 24 hrs by annexin V FITC and propidium iodide staining based flow cytometry (reference value: 0 to 2.5 %). Type of test: functional. A general note: A flow cytometer gives signals particle by particle.
Test [6] relates to MCF7. As to the kind of experiment: Induction of apoptosis in human MCF7 cells assessed as viable cells at 5 uM incubated for 24 hrs by annexin V FITC and propidium iodide staining based flow cytometry (reference value: 76 to 95.9 %). Type of test: functional. The conditions noted are these: MCF7, 24 h, read-out: Activity.
The target of test [7] is Cyclin-dependent kinase 2 (Homo sapiens, UniProt P24941). As to the kind of experiment: Inhibition of CDK2 (unknown origin) incubated for 40 mins by ADP-glo assay. On the technique in general: ADP-Glo turns the ADP formed in a reaction into a luminescent signal.
Test [8] has as its target Vascular endothelial growth factor receptor 1 (Homo sapiens) (UniProt P17948). As to the kind of experiment: Inhibition of recombinant human N-terminal GST-tagged FLT1 (784 to end residues) expressed in baculovirus infected Sf9 insect cells assessed as enzyme activity incubated for 15 mins by [gamma-33]ATP based scintillation counting method relative to control. On the set-up: scale not given: the % may be the effect or the level left.

Test [9] has as its target AMP-activated protein kinase (AMPK) alpha-1/beta-1/gamma-1 (Homo sapiens) (UniProt P54619+Q9Y478+Q13131). Kind of test: Inhibition of recombinant human C-terminal His-tagged full length AMPK alpha1/beta1/gamma1 expressed in baculovirus infected Sf9 insect cells assessed as enzyme activity incubated for 15 mins by [gamma-33]ATP based scintillation counting method relative to control. On the set-up: scale not given: the % may be the effect or the level left.

In test [10] the test system is MCF7. As to the kind of experiment: Induction of apoptosis in human MCF7 cells assessed as necrotic cells at 5 uM incubated for 24 hrs by annexin V FITC and propidium iodide staining based flow cytometry (reference value: 4.1 to […]). Type of test: functional.
For test [11], the system named is MCF7. Kind of test: Induction of apoptosis in human MCF7 cells assessed as necrotic cells at 10 uM incubated for 24 hrs by annexin V FITC and propidium iodide staining based flow cytometry (reference value: 4.1 to […]). Type of test: functional.
In test [12] the target is Glycogen synthase kinase-3 alpha (Homo sapiens) (UniProt P49840). As to the kind of experiment: Inhibition of recombinant human N-terminal GST-tagged full length GSK3alpha expressed in baculovirus infected Sf9 insect cells assessed as enzyme activity incubated for 15 mins by [gamma-33]ATP based scintillation counting method relative to control. More on the design: scale not given: the % may be the effect or the level left.
Chain of Glycogen synthase kinase-3 alpha (Homo sapiens) (P49840 2-483 limits assumed): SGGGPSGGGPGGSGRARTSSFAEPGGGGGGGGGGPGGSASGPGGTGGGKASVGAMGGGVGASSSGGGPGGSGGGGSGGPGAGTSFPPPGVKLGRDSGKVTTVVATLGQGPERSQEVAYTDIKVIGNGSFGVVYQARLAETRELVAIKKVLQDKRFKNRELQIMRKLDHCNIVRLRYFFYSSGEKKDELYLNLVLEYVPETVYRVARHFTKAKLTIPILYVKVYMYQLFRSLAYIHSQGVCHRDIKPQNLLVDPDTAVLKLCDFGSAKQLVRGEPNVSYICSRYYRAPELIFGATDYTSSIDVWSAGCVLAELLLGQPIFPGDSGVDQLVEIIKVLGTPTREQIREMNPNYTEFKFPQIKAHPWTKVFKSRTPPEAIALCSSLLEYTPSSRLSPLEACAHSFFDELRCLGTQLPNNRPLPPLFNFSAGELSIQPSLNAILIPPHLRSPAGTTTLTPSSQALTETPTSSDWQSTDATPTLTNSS

Chain of Vascular endothelial growth factor receptor 1 (Homo sapiens) (P17948 whole entry): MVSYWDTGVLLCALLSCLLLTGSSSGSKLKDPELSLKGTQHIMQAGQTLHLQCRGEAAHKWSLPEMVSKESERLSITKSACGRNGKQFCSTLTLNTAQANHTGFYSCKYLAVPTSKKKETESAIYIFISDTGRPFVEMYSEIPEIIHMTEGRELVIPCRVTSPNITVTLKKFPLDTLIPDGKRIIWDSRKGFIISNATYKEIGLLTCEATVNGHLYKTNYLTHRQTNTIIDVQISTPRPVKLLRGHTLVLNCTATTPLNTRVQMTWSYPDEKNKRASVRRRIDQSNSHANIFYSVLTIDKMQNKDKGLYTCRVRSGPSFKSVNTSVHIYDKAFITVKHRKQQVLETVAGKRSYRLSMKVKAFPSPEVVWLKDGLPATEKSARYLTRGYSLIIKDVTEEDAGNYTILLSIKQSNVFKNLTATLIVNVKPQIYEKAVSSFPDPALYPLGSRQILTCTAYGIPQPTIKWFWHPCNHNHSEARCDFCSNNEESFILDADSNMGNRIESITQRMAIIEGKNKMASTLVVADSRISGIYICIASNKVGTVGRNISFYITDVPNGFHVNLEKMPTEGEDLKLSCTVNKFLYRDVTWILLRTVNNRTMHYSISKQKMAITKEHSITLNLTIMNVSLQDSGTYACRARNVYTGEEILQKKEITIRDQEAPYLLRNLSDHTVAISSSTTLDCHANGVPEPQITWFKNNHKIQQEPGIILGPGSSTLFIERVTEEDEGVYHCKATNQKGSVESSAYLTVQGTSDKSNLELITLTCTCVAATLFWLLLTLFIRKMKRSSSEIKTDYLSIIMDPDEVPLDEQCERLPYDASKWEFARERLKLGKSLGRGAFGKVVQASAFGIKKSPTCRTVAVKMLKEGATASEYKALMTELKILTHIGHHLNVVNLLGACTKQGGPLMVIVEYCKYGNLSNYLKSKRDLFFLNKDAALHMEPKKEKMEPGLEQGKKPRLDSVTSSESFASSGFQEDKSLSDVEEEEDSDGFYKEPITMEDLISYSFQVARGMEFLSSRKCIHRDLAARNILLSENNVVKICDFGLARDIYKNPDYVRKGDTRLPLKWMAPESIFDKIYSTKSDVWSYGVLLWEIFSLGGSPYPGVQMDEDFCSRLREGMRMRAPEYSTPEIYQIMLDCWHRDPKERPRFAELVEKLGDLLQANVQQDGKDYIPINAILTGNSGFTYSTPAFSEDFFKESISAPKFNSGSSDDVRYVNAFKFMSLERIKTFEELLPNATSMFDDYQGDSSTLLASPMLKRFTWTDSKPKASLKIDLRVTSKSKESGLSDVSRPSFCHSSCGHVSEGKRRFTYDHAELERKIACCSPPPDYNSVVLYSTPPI
Chain of AMP-activated protein kinase (AMPK) alpha-1/beta-1/gamma-1 (Homo sapiens) (P54619 whole entry): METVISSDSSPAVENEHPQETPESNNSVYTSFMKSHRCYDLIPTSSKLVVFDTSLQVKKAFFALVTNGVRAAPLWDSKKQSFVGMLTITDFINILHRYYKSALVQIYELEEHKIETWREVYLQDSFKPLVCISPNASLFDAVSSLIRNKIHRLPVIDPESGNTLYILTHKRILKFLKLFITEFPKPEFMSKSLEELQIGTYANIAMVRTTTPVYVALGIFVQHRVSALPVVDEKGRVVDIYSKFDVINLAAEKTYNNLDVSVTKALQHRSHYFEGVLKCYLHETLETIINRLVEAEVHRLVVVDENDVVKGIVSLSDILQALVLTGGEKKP
Chain of AMP-activated protein kinase (AMPK) alpha-1/beta-1/gamma-1 (Homo sapiens) (Q13131 whole entry partner): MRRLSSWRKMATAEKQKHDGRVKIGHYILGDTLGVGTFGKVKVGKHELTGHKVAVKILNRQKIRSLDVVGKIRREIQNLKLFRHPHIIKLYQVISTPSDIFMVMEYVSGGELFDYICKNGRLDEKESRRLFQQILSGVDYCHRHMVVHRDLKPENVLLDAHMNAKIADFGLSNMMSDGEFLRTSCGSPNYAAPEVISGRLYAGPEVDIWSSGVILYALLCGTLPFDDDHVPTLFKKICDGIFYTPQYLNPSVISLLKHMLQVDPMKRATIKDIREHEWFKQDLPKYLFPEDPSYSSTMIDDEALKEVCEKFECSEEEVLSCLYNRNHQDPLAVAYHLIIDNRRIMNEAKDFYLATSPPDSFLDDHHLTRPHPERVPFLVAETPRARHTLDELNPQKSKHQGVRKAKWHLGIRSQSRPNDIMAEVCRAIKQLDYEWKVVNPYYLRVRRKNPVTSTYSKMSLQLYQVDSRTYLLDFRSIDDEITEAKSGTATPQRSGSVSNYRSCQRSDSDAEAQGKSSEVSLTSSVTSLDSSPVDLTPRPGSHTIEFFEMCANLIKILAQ
Chain of AMP-activated protein kinase (AMPK) alpha-1/beta-1/gamma-1 (Homo sapiens) (Q9Y478 2-270 partner limits assumed): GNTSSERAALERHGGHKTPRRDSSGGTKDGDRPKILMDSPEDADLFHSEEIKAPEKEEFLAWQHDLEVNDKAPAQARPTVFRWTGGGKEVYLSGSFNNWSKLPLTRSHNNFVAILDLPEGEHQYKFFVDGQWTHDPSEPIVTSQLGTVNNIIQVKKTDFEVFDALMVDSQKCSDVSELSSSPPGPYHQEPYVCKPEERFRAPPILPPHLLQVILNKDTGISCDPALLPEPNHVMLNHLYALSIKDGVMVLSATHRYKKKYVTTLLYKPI
Chain of Ribosomal protein S6 kinase alpha-5 (Homo sapiens) (O75582 whole entry, looked up): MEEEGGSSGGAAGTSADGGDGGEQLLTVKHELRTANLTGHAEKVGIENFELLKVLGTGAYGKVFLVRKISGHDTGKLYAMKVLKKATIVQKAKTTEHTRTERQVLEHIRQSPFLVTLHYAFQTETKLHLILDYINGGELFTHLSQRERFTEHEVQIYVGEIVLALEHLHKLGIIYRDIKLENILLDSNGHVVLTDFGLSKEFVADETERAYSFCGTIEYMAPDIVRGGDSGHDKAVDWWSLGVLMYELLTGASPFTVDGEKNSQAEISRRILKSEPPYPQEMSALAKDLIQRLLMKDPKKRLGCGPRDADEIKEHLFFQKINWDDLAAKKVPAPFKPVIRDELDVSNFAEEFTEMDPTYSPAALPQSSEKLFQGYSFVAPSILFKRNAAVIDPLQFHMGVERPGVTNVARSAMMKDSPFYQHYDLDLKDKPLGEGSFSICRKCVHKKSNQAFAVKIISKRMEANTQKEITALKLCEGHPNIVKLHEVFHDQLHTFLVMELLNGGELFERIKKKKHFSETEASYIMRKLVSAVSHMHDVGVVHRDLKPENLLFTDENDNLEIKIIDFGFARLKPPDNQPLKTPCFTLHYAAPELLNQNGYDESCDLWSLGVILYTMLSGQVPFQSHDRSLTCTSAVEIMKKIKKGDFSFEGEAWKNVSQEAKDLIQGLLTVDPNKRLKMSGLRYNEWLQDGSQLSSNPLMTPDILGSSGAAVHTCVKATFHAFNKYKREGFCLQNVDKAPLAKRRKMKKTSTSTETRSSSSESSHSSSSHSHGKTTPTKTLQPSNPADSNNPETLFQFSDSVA

With `CC(C)C/C=N/c1c(C#N)c2n(c1C(=O)Nc1ccc(Br)cc1)CCC2`, the Activity in test [1] came out at 29%; with MCF7 [2], 55.1%; in test [3] it was 25%; in test [4], 28%; in the test with MCF7 [5] it was 11.2%; in test [8], 1%. Also, the Activity in test [9] was 12%; with MCF7 [10], 13.4%; in the test with MCF7 [11], 14.7%; in test [12], -3%. In addition, the 50% inhibitory concentration (IC50) was 670 nM with HT-29, 520 nM in the test with A2780 and 1270 nM in test [7]. Moreover, the viability at 5 µM in the test on MCF7 [6] amounted to 58.9%.

As for `Cc1ccc(NC(=O)c2ccc(CN3CCN(C)CC3)cc2)cc1Nc1nccc(-c2cccnc2)n1`, the Activity was 49% in test [1]; 22% in [3]; 34% in test [4]; -10% in test [8]; 18% in test [9]; -1% in test [12].

As to `CCC1SCC(=O)N1c1c(C#N)c2n(c1C(=O)Nc1ccccc1)CCC2` (stereo not drawn), the Activity in [1] was -23%; in the test on MCF7 [2] it was 17.8%; in test [3], 4%; in test [4], -11%; in the test on MCF7 [5], 6.9%; in [8], 32%. In addition, the Activity in test [9] was 2%; in the test on MCF7 [10] it was 0.9%; with MCF7 [11], 3.7%; in [12], -12%. In addition, the 50% inhibitory concentration (IC50) turned out to be 600 nM with HT-29, 220 nM in the test on A2780 and 630 nM in [7]. The viability at 5 µM in the test with MCF7 [6] is 77.8%.

With `CC/C=N/c1c(C#N)c2n(c1C(=O)Nc1ccccc1)CCC2`, the Activity is -22% in test [1]; -5% in test [3]; -15% in test [4]; 18% in [8]; -4% in [9]; -24% in test [12]. Also, the 50% inhibitory concentration (IC50) turned out to be 200 nM with HT-29, 15600 nM with A2780 and 580 nM in [7].
